These results are taken from ChEMBL document CHEMBL4041505, “Synthesis, SAR and pharmacological characterization of novel anthraquinone cation compounds as potential anticancer agents” (Eur J Med Chem, 2017).

Molecules are shown by their SMILES. A value given as a limit tells only on which side of the number the result lay.

Data set [1] relates to HepG2. The data set can be described thus: Cytotoxicity against human HepG2 cells measured after 24 hrs by MTT assay. The class given is functional, cell-based. The conditions noted are these: HepG2, 24 h. The method, boiled down: (§1)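 Cells were kept in RPMI 1640 with 10% FBS, penicillin and streptomycin at 37°C in 5% CO2. Seeding was given for A375 only, at 1×10^4/well. After 24 h, cells were exposed to compounds for 24 h; compounds were dissolved in DMSO and diluted in medium containing 0.1% DMSO. Cells were washed, given 5 mg/mL MTT for 4 h, and formazan was dissolved in DMSO and read at 492 nm. Three independent experiments were run in triplicate, with IC50 taken from viability curves.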
(Tetrazolium assays rely on reduction of a dye to a coloured formazan, in cell work by metabolically active cells.)

Data set [2] can be described thus: Cytotoxicity against HELF cells measured after 24 hrs by MTT assay. The conditions noted are these: Homo sapiens. The class given is cell-based. The method, boiled down: as §1
The test system of data set [3] is BGC-823. In words: Cytotoxicity against human BGC823 cells measured after 24 hrs by MTT assay. The class given is functional, cell-based. The conditions noted are these: BGC-823, 24 h. In outline:
as §1

For data set [4], the system named is A-375. In words: Cytotoxicity against human A375 cells measured after 24 hrs by MTT assay. It counts as functional, cell-based. The conditions noted are these: A-375, 24 h. In outline:
as §1

In data set [5] the test system is HeLa. In words: Induction of apoptosis in human HeLa cells assessed as late apoptotic cells at 1 uM measured after 24 hrs by Annexin V-FITC/propidium iodide staining based flow cytometry (reference value: 0.058 %). The class given is functional. On the technique in general: In flow cytometry, cells or beads pass a laser one at a time.
The subject of data set [6] is A-375. The data set can be described thus: Induction of apoptosis in human A375 cells assessed as increase in caspase-3 expression measured after 24 hrs by Western blot analysis. It counts as functional, cell-based. In outline: (§2)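 A375 cells were treated for 24 h at 5 or 10 μM. Lysates were clarified at 12,000 g for 5 min at 4°C and protein measured by BCA. Equal protein was run on 10% SDS-PAGE and transferred to PVDF. Primary antibodies (1:1000) were applied overnight at 4°C, then secondary (1:5000) for 2 h at 37°C. Detection was by chemiluminescence with densitometry, GAPDH as internal reference.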
On the technique in general: A western blot detects proteins with antibodies after separation by electrophoresis.

For data set [7], the system named is A-375. In words: Induction of apoptosis in human A375 cells assessed as decrease in mitochondrial membrane potential at 1 uM measured after 30 mins by DiOC6 dye based flow cytometry relative to control. It counts as functional. More on the design: scale not given: the % may be the effect or the level left. The method, boiled down: (§3)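 A375 cells were treated at 0, 1, 2 or 4 μM, then loaded with 50 nM DiOC6 in serum-free DMEM at 37°C for 30 min. Cells were washed twice with ice-cold PBS, harvested and analysed by flow cytometry. ΔΨm is expressed as percent change versus untreated cells, as mean±SD of three determinations.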

Data set [8] deals with A-375. The data set can be described thus: Induction of apoptosis in human A375 cells assessed as loss of mitochondrial membrane potential measured after 30 mins by DiOC6 dye based flow cytometry. It counts as functional, cell-based. The method, boiled down:
as §3

Data set [9] relates to A-375. In words: Induction of apoptosis in human A375 cells assessed as increase in intracellular ROS production at 1 uM measured after 24 hrs by DCF-DA fluorescence dye based flow cytometry relative to control. The class given is functional. In outline:
(§4)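 A375 cells were exposed to treatments for 24 h and washed with PBS. They were loaded with 20 µM DCF-DA in serum-free DMEM at 37°C for 30 min, washed with ice-cold PBS and harvested. Mean DCF fluorescence was measured by flow cytometry as the ROS level; n=3, mean±SD, relative to untreated cells.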

Data set [10] relates to HeLa. The data set can be described thus: Induction of apoptosis in human HeLa cells assessed as necrotic cells at 1 uM measured after 24 hrs by Annexin V-FITC/propidium iodide staining based flow cytometry relative to control. It counts as functional.
Data set [11] relates to A-375. In words: Induction of apoptosis in human A375 cells assessed as increase in P53 expression measured after 24 hrs by Western blot analysis. The class given is functional, cell-based. The method, boiled down: as §2
A short description of data set [12]: Drug uptake in nucleus of human A375 cells at 2 uM measured after 24 hrs by Mito-Tracker Green staining based laser confocal microscopic analysis. The class given is ADME. In outline: (§5)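 A375 cells were plated at 10^5 cells/mL for 24 h to about 70% confluence. They were exposed to 2 μM at 37°C for 24 h, washed, then stained with 100 nM Mito-Tracker Green (488 nm) for 30 min. After PBS washes, compound fluorescence (568 nm) and the mitochondrial stain were imaged by laser confocal microscopy.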

Data set [13] concerns A-375. The data set can be described thus: Induction of apoptosis in human A375 cells assessed as chromatin condensation measured after 24 hrs by DAPI staining based fluorescence microscopic analysis. It counts as functional, cell-based. In outline:
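A375 cells were treated with 1, 2 or 4 μM for 24 h, washed, and fixed in cold methanol:acetic acid (3:1) for 10 min. They were stained with 1 μg/mL DAPI at 37°C for 5 min and imaged by fluorescence microscopy at 364 nm, 400×, for nuclear morphology.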

The nature of data set [14]: Drug uptake in mitochondria of human A375 cells at 2 uM measured after 24 hrs by Mito-Tracker Green staining based laser confocal microscopic analysis. It counts as ADME. The method, boiled down: as §5
Data set [15] concerns A-375. In words: Induction of apoptosis in human A375 cells assessed as decrease in mitochondrial membrane potential at 4 uM measured after 30 mins by DiOC6 dye based flow cytometry relative to control. The class given is functional. The arrangement: scale not given: the % may be the effect or the level left. In outline: as §3
In data set [16] the test system is A-375. In words: Induction of apoptosis in human A375 cells assessed as increase in intracellular ROS production at 2 uM measured after 24 hrs by DCF-DA fluorescence dye based flow cytometry relative to control. The class given is functional. In outline:
as §4

The subject of data set [17] is A-375. In words: Induction of apoptosis in human A375 cells assessed as increase in intracellular ROS production measured after 24 hrs by DCF-DA fluorescence dye based flow cytometry. It counts as functional, cell-based. In outline:
as §4

Data set [18] concerns HeLa. The data set can be described thus: Induction of apoptosis in human HeLa cells assessed as live cells at 1 uM measured after 24 hrs by Annexin V-FITC/propidium iodide staining based flow cytometry (reference value: 99.9 %). It counts as functional.
Data set [19] relates to HeLa. In words: Reduction in mitochondrial membrane potential in mitochondria isolated from human HeLa cells measured after 2 hrs by DiOC6 dye based HSFCM analysis. It counts as functional, cell-based. In outline: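 Mitochondria isolated from HeLa cells were treated at 0, 1, 10, 50 or 100 µM for 2 h at 37°C and washed with MT buffer. They were stained with 500 nM DiOC6 for 15 min at 37°C, washed twice and resuspended in MT buffer. Analysis was on a laboratory-built high-sensitivity flow cytometer, recording median and mean green fluorescence against drug concentration.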

Data set [20] concerns HeLa. The data set can be described thus: Induction of apoptosis in human HeLa cells assessed as early apoptotic cells at 1 uM measured after 24 hrs by Annexin V-FITC/propidium iodide staining based flow cytometry (reference value: 0.078 %). The class given is functional.

For the compound `CCCCCCCC[N+](C)(CCCCCCCC)Cc1ccc2c(c1)C(=O)c1ccccc1C2=O`, the results for the IC50 in data set [1] and in [2] were 2.08 µM and 8.46 µM, respectively.

In the case of `CCCCCCCCCC[N+](C)(CCCCCCCCC)Cc1cc(O)c2c(c1)C(=O)c1cc(OC)cc(O)c1C2=O` (stereo not given), the IC50 (commonly the concentration needed to halve the response being measured) turned out to be 3.97 µM in [1], 9.56 µM in [2], 3.85 µM in [3] and 2.2 µM in data set [4].

Turning to `CCCCCCCC[N+](C)(CCCCCCCC)Cc1cc(O)c2c(c1)Cc1cc(O)cc(O)c1C2=O`, the IC50 in data set [1] and in data set [2] was greater than 100 µM in each case.

In the case of `COCCOCC[N+](CCOCCOC)(CCOCCOC)Cc1cc(OC)c2c(c1)C(=O)c1cc(OC)cc(OC)c1C2=O`, the IC50 in [1], in data set [2], in data set [3] and in [4] was greater than 100 µM throughout.

For `CCCCCCCCCC[N+](C)(CCCCCCCCCC)Cc1ccc2c(c1)C(=O)c1ccccc1C2=O`, the IC50 came to 1.57 µM in data set [1] and 5.84 µM in data set [2].

For the compound `CCCCCCCCC[N+](C)(CCCCCCCC)Cc1cc(O)c2c(c1)C(=O)c1cc(OC)cc(O)c1C2=O.[Br-]` (stereo not given), the Activity was 60.8% in data set [5]; “Dose-dependent effect” in data set [6]; 25% in data set [7]; “Dose-dependent effect” in data set [8]; 35% in data set [10]; “Dose-dependent effect” in [11]. Moreover, the Activity entry in data set [13] was “Dose-dependent effect”; in data set [15], 38%; in [17], “Dose-dependent effect”; in data set [18] it was 3.73%; in [19] it was “Dose-dependent effect”; in [20], 0.444%. The “fold change (FC)” value in [9] was 2.7; in data set [16], 5.8. For the same compound, the Drug uptake entry is given as “Not Active” in data set [12] and “Active” in data set [14]. For the same compound, the IC50 in data set [1] worked out at 4.12 µM; in [2] it was 9.65 µM; in data set [3] it was 2.79 µM; in [4], 1.39 µM.

In the case of `Cc1cc(O)c2c(c1)C(=O)c1cc(O)cc(O)c1C2=O` [EMODIN], the IC50 in [1] is greater than 50 µM; in data set [2], 46.3 µM; in data set [3], greater than 50 µM; in data set [4], 44.9 µM.

`CCCCCCCC[N+](CCCCCCCC)(CCCCCCCC)Cc1cc(OC)c2c(c1)C(=O)c1cc(OC)cc(OC)c1C2=O`: the IC50 in [1] came to 5.45 µM; in [2] it was 4.5 µM; in [3] it was 5 µM; in data set [4], 3.46 µM.

For the compound `CCCCCCCCC[N+](C)(CCOCCOCCO)Cc1cc(OC)c2c(c1)C(=O)c1cc(OC)cc(OC)c1C2=O` (stereo not given), the IC50 came to 37.7 µM in data set [1], 40.4 µM in data set [2], 32.7 µM in data set [3] and 28.9 µM in data set [4].

For the compound `CCCCCCCCC[N+](C)(CCCCCCCCC)Cc1cc(O)c2c(c1)C(=O)c1cc(OC)cc(O)c1C2=O`, the IC50 was 7.39 µM in data set [1], 9.83 µM in [2], 3.93 µM in data set [3] and 2.63 µM in data set [4].

`CCCCCCCCC[N+](C)(C)Cc1cc(O)c2c(c1)C(=O)c1cc(OC)cc(O)c1C2=O`: the IC50 turned out to be 10.4 µM in data set [1], 21.6 µM in [2], 9.76 µM in [3] and 9.87 µM in [4].

On to `CC(=O)O[C@H]1C(=O)[C@@]2(C)[C@H]([C@H](OC(=O)c3ccccc3)[C@]3(O)C[C@H](OC(=O)[C@H](O)[C@@H](NC(=O)c4ccccc4)c4ccccc4)C(C)=C1C3(C)C)[C@]1(OC(C)=O)CO[C@@H]1C[C@@H]2O` [PACLITAXEL], for which the IC50 in data set [4] was 11.3 µM.
